Results on 3 compounds are retold here after ChEMBL document CHEMBL3593243, “Discovery of novel, potent, selective and cellular active ADC type PTP1B inhibitors via fragment-docking-oriented de novel design” (Bioorg Med Chem, 2015).

Calls of active or inactive are those of the source. No cut-off for these calls is given here.

The target of assay [1] is Tyrosine-protein phosphatase non-receptor type 6 (Homo sapiens) (UniProt P29350). In words: Inhibition of SHP1 (unknown origin) using pNPP as substrate at 25 uM relative to control.
Chain of Tyrosine-protein phosphatase non-receptor type 6 (Homo sapiens) (P29350 whole entry): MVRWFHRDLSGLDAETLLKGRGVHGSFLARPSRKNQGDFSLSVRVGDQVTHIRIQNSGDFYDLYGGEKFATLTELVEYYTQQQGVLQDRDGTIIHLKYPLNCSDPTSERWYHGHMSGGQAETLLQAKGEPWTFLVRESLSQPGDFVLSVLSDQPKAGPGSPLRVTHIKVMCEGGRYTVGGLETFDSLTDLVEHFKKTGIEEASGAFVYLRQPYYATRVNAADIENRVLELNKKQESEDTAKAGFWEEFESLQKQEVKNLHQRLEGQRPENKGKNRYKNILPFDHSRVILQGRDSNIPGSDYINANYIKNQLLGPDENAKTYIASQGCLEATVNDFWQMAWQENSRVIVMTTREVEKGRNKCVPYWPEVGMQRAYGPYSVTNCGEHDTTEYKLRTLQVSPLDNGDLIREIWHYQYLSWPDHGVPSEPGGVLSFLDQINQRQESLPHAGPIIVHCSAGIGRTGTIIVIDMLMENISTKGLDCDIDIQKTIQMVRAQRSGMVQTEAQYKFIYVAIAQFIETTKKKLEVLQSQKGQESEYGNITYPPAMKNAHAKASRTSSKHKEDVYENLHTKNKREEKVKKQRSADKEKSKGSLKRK
The target of assay [2] is T1, Tyrosine-protein phosphatase non-receptor type 11 (Homo sapiens) (UniProt Q06124).
T1 sequence (whole entry): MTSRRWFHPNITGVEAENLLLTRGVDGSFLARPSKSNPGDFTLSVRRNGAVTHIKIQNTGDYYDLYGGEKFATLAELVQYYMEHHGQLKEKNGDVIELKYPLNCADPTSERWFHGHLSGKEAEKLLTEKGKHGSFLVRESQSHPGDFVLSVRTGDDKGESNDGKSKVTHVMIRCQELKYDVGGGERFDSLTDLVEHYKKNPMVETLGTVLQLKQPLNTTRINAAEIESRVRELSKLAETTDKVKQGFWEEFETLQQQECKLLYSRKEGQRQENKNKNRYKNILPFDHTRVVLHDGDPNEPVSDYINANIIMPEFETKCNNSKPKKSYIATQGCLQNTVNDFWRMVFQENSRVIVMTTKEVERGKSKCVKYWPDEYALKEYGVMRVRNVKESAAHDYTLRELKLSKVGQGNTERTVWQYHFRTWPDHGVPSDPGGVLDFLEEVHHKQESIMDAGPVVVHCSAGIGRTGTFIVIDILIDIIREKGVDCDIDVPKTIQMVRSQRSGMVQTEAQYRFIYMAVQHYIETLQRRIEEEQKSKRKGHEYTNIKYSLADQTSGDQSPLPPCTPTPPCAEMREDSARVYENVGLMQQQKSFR
In words: Inhibition of SHP2 (unknown origin) using pNPP as substrate at 25 uM relative to control.

Assay [3] concerns the target Receptor-type tyrosine-protein phosphatase F (Homo sapiens) (UniProt P10586). The assay can be described thus: Inhibition of LAR (unknown origin) using pNPP as substrate at 25 uM relative to control.
The species named for a further assay is Homo sapiens. The assay can be described thus: Selectivity ratio of IC50 for TCPTP (unknown origin) to IC50 for recombinant PTP1B (unknown origin). Summed up: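 Ratio of TCPTP to PTP1B IC50. Both enzymes (PTP1B at 30 nM recombinant) assayed with 2 mM pNPP, 1 mM DTT, 1 mM EDTA, pH 6.5, 30 min at 37 °C, NaOH stop, A405; IC50 by logit method, triplicate for PTP1B.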

Assay [4] has as its target T2, Tyrosine-protein phosphatase non-receptor type 2 (Homo sapiens) (UniProt P17706).
T2 sequence (whole entry): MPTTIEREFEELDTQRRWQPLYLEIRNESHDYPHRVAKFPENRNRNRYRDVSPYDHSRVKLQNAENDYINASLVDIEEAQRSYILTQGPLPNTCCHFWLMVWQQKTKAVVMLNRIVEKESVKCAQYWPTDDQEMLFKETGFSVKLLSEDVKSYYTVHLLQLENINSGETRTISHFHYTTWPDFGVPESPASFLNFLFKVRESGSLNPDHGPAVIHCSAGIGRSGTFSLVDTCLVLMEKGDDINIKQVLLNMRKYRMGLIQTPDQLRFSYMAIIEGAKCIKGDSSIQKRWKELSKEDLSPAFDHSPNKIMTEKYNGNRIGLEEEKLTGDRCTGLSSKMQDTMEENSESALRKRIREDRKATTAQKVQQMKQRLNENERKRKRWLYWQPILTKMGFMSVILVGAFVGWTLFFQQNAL
In words: Inhibition of TCPTP (unknown origin) assessed as pNPP hydrolysis at 25 uM after 30 mins relative to control.

The target in assay [5] is T3, Tyrosine-protein phosphatase non-receptor type 1 (Homo sapiens) (UniProt P18031).
T3 sequence (whole entry): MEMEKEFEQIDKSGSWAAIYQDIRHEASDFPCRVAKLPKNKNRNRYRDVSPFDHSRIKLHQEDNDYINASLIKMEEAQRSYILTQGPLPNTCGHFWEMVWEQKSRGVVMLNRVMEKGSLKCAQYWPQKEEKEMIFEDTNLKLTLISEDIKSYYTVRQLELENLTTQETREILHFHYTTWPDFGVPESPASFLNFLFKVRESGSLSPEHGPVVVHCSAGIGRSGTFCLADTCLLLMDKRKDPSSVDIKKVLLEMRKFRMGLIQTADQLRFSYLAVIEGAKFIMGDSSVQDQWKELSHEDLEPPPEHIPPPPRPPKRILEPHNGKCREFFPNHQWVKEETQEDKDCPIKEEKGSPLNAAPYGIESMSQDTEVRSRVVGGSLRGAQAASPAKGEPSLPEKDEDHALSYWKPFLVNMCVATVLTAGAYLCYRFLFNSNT
The assay can be described thus: Competitive inhibition of recombinant PTP1B (unknown origin) assessed as pNPP hydrolysis at 0.1 to 0.8 uM after 30 mins by Lineweaver-Burk plot analysis. Summed up:
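Kinetics in 100 µL of 50 mM MOPS pH 6.5 with 30 nM recombinant PTP1B. pNPP in 2-fold dilutions from 64 mM, inhibitor at 0.1–0.8 µM (0 as reference). Km and Vmax from Michaelis–Menten fits; mechanism judged by Lineweaver–Burk double-reciprocal plots.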

The test system of a further assay is CHO. The assay can be described thus: Inhibition of PTP1B in CHO cells transfected with human insulin receptor-beta assessed as increase in insulin-mediated tyrosine phosphorylation of insulin receptor-beta at 25 to 50 uM preincubated for 4 hrs followed by insulin stimulation measured after 10 mins by Western blot analysis. The note with it: Cricetulus griseus. The class given is cell-based. Summed up: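 CHO cells in F12/10% FBS transfected 8 h with 2 µg human IR plasmid, reseeded and grown 24 h at 37 °C, 5% CO2. Serum-starved 2 h, compound 4 h, then 10 nM insulin 10 min. Lysates (Triton/HEPES pH 7.4 buffer) run on SDS-PAGE, blotted with PY-20 and β-actin.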
(Immunoblotting shows a protein as a band on a membrane.)

Chain of Receptor-type tyrosine-protein phosphatase F (Homo sapiens) (P10586 whole entry): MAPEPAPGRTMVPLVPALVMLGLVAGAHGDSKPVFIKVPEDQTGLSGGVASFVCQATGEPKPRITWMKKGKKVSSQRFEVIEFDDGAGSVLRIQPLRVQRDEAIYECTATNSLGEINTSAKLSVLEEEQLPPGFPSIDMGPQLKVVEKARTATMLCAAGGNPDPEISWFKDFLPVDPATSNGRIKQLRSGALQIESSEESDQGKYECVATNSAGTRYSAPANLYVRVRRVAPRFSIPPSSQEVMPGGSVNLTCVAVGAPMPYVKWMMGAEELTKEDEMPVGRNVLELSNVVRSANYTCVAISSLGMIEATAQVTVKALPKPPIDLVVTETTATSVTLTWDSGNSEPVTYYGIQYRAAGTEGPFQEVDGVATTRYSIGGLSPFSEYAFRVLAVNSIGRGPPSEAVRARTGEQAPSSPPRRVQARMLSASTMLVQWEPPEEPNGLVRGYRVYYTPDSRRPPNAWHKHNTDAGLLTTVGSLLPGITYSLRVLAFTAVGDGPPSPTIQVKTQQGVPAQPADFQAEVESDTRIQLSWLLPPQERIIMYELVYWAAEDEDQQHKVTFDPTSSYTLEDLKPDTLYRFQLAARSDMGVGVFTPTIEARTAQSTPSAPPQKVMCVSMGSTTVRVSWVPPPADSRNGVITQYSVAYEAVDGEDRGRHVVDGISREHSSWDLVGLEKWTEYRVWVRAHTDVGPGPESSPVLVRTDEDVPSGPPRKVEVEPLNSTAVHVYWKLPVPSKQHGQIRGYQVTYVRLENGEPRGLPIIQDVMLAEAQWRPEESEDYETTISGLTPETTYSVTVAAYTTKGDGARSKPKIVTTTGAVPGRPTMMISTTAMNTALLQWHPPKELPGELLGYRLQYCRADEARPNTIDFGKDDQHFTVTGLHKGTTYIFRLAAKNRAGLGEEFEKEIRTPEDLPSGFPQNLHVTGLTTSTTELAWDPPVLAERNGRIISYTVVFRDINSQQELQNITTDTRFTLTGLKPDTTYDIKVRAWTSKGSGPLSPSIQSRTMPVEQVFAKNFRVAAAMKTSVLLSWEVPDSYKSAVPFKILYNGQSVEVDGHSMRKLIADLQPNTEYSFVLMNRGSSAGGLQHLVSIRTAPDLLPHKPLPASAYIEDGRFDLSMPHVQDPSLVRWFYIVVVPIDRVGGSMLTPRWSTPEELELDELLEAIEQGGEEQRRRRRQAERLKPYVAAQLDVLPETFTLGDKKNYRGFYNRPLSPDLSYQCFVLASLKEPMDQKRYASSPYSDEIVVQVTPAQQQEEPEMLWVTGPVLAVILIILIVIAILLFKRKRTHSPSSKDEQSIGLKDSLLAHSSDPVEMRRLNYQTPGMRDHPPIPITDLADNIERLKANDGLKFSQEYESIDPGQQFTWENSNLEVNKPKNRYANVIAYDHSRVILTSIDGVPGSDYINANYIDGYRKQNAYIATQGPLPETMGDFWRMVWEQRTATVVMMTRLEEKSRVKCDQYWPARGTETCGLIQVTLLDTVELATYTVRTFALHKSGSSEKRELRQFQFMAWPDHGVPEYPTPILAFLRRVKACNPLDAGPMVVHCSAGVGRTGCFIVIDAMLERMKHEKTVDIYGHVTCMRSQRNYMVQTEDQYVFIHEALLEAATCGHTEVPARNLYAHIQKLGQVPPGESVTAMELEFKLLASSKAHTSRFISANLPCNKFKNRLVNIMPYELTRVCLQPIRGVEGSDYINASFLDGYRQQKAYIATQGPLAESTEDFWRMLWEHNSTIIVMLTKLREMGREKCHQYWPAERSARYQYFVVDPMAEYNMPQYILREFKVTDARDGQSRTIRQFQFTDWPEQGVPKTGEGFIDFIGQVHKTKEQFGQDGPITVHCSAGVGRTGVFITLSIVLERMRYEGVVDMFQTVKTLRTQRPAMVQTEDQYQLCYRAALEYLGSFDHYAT

As to `CCOc1cc(NS(C)(=O)=O)c(OCC)cc1CNC(=O)Nc1ccc(C)cc1`, the inhibition in assay [1], in assay [2] and in assay [3] was under 50% in each case. Besides, the Ratio IC50 in the assay filed under Homo sapiens came out at 16.

As for `CCOc1cc(NS(C)(=O)=O)c(OCC)cc1CNC(=O)Nc1ccc(Br)cc1`, the inhibition in assay [2] and in assay [3] was under 50% in each case. In addition, in the assay listed under Homo sapiens, the Ratio IC50 amounted to 6.

As for `CCOc1cc(NS(C)(=O)=O)c(OCC)cc1CNC(=O)Nc1ccc(OC)cc1`, the inhibition in assay [4], in assay [2] and in assay [3] was under 50% throughout. For the same compound, the inhibition result (in assay [5]; in the assay on CHO) was “Active” throughout. In addition, the Ratio IC50 in the assay filed under Homo sapiens was over 120.

Usually inhibition stands for the share of the control response that was lost under treatment.
